Drawing on the RNAGym collection of RNA variant scans (doi:10.1126/science.aae0568), this text covers yeast fitness for 38 variants.

Fewer inactive variants are shown than the library holds.

To fix the notation:
B1: tRNA (parent)
chain: GUUCCGUUGGCGUAAUGGUAACGCGUCUCCCUCCUAAGGAGAAGACUGCGGGUUCGAGUCCCGUACGGAACG

The variants in the data set derive from B1. The experiment in a line: yeast fitness relative to wild type (ratio to wild type); higher = fitter; tRNA-Arg(CCU), competitive growth, 37 C, YPD. Summed up: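 A pool of Saccharomyces cerevisiae strains, each with a tRNA-Arg(CCU) gene variant at the native genomic locus, was competed in YPD at 37°C for 24 hours across six parallel replicates. The variants had been chemically synthesised at a 3% per-site mutation rate over 69 sites, and gene amplicons before and after competition were read by 100-nucleotide paired-end sequencing. Darwinian fitness relative to wild type rested on changes in genotype frequencies. Genotypes required ≥ 100 starting reads, and estimates < 0.5 were set to 0.5.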
In the case of GUUCCGUUCGCGUAAUGGUAACGCGUCUCCCUCCUAAGGAGAAGACUCCGGGUUCGAGUCCCGUACGGAACG [G9C G48C], the yeast fitness is 0.695.

On to GUUCCGUUCGCGUAAGGGUAACGCGUCUCCAUCCUAAGGAGAAGACUGCGGGUUCGAGUACCGUACGGAACG [G9C U16G C31A C60A], for which the yeast fitness was no more than 0.5.

As for GUUCCGUUCGCGUAAUGGUAACGCGUCCCCCUCCUAAGGAGUAGACUGCGGGUUCGAGUCCCGUACGGAACG [G9C U28C A42U], the yeast fitness stood at 0.647. With GUUCCGUUGACGUCAUAGUAAGGGGUCUCACUCCUAAGGAGAAGACUGCGGGUUCGAGUCCCGUACGGAACG [G10A A14C G17A C22G C24G C30A], the yeast fitness came to 0.775. GUUCCGUUCGCGUAAUGGUAACGCGUCUCCCUCCUAAGGAGAAGACGGAGGGUUCGAGUCCCGUACGGUACG [G9C U47G C49A A69U]: the yeast fitness is no more than 0.5.

For the variant GUUCCGUUCGCGUAAUGGUAACGCGUCUCCCGGCUAAGGAGAAGACUGCAGGGUCGAGUCCCGUACGGAACG [G9C U32G C33G G50A U53G], the yeast fitness is no more than 0.5. For the variant GUUCCGUUCGCGAAAUGGUAACGCAUCUCCCUCCUAAGGCGAAGACUGCGGGUUCGCGUCGCGUACAGAACG [G9C U13A G25A A40C A57C C61G G67A], the yeast fitness was no more than 0.5. GUUCCGUUUGCGUAAUGGUAAUGCGUCUCCCUCCUAAGGAGAAGACUGCGGGUUCGAGUCCCGUACGGAACG [G9U C22U]: the yeast fitness is 0.715. In the case of GUUCCGUUCGCGUAAUGGUAACGCGUCUCCCUCCUAAGGAGAAGACUGCGGGUUCGAGUCCCAUACGGAACG [G9C G63A], the yeast fitness was found to be 0.72. Take GUUCCGUUCGCGUAACGGUAACGCGUCUCACUCCUAAGGACAAGCGUGCGGGUUCGAGUCCCGUACGGAACG [G9C U16C C30A G41C A45C C46G]: the yeast fitness was no more than 0.5. Turning to GUUCCGUUUGCGUAAUGAUAACGCGUCUCCCUCCUAAGGAGAAGAAUGGGGGUUCGAGUCCCGUACGGAACG [G9U G18A C46A C49G], the yeast fitness was 0.552.

For the variant GUUCCGUUCGCGUAAUGGCAACGCGUCUCCAUCCUAAGGAGAAGACUGCGGGUUCGAGUCCCGUACGGAACG [G9C U19C C31A], the yeast fitness is no more than 0.5.

For GUUCCGUUCGCGUAAGGGUAACGCGUCUGCCUCCUAAGGGGAAGACUGCGGGUUCGAGUCCCGUACGGAACG [G9C U16G C29G A40G], the yeast fitness was no more than 0.5.

For the variant GUUCCGUUUGCGUAAUGGUAACGGGUCUCCCUCCUAAGGAGAAGACUGCGGGUUUGAGUCCCGUACGGAACG [G9U C24G C55U], the yeast fitness turned out to be 0.668. Turning to GUUCCGUUUGCGUAAUGGUAACGCGUCUCCUUCCUCAGGAGAAGACUGCGGGCUCGAGUCCCGUACGGAACG [G9U C31U A36C U53C], the yeast fitness was no more than 0.5.

In the case of GUUCCGUUUGGGUAAUGGUAACGCGUCUCCCGCCUAAGGAGAAGACUGCGGGUUCAAGUCCCGUACGGAACG [G9U C11G U32G G56A], the yeast fitness is no more than 0.5. GUUCCGUUCGCGUAAUGGUAACGCGUCUCCCUCCUAAGGAGAAGACUGCGGGUUCCAGUCCCGUACGGAACG [G9C G56C]: the yeast fitness worked out at 0.514.

For the variant GUUCCGUUCGCGUAAUGGUAACGCGUCUCCCUCCUAAGGAGAAGACUGCCGGGUCGAGUCCCGUACCGAACG [G9C G50C U53G G67C], the yeast fitness amounted to 0.68. Regarding GUUCCGUUCGCGUAAUGGCAACGCGUCUCCCUCCUAAGGAGAAGACUACGGGUUCGAGUCCCGCACGGAACG [G9C U19C G48A U64C], the yeast fitness worked out at 0.609.

As to GUUCCGUUCGCGUAAUGGUAACGCGUCUCCCUCCUAAGGAGAAGACUGCGGGUGCGAGUCCCGUACGGAACG [G9C U54G], the yeast fitness is 0.605. In the case of GUUCCGUUCGCGAAAUGGUAACGCGUCUCCCUCCUAAGGAGAAGACUGCGGGUUCGAGACCCGUACGGAACG [G9C U13A U59A], the yeast fitness is 0.718. GUUCCGUUCGCGCAAUGGUAACGCGUAUCCCUCCUAAGGAGAAGACUGCGGGUACGAGUUCCGUACGGAACG [G9C U13C C27A U54A C60U]: the yeast fitness is no more than 0.5.

In the case of GUUCCGUUCGCGUAAUGGUAACGCGUCUCCCUCCUAAGGAGAAAACUGCGGGUUCGAGUGCCGUACGGAACG [G9C G44A C60G], the yeast fitness is no more than 0.5. In the case of GUUCCGUUGACGUGAUGGUAACGCGCCUCCCUCCUUAGGAGAAGACUGCGGAUUCGAGUCCCGUACGGAACG [G10A A14G U26C A36U G52A], the yeast fitness was no more than 0.5. For the variant GUUCCGUUCGCGUAAGGGUGACGCGUCUCCCUCCUAAGGAGAAGACUGCGGGUUCGAGUCCCGUACGGAACG [G9C U16G A20G], the yeast fitness came to 0.803.

On to GUUCCGUUCGCGUAAUGGUAACGCGUCACCCUCCUAAGGCGAAGACUGCGGGUUCGAGCCCCGUACGGAACG [G9C U28A A40C U59C], for which the yeast fitness is no more than 0.5. In the case of GUUCCGUUUGAGUAAUGGUAACGGGUCUCGCUCCUAAGGAGAAGACUGCGGGUUCGAGUCCCGUACGGAACG [G9U C11A C24G C30G], the yeast fitness is no more than 0.5. Consider GUUCCGUUCGCGUAAUGGUAACGCGUCGCCCUCCUAAGGAGAAGACUGCGGGUUCGAGUCCCGUCCGGAACG [G9C U28G A65C], for which the yeast fitness stood at 0.582. Turning to GUUCCGUUCGCGUAAAGGUAACGUGUCUCUCUCCUAAGGAGAAGACUGCGGGUUCGAGUCCUGUACGGAACG [G9C U16A C24U C30U C62U], the yeast fitness was no more than 0.5.

Take GUUCCGUUCGCGUAACGGUAACGCGUCUCCCUCCUAAGGAGAAGACUGCGGGUUCGAGUCCCGUACGGCACG [G9C U16C A69C]: the yeast fitness is 0.562. Take GUUCCGUUCGCGUAAUGGUAACGCGUCUCCCUCCUAAGGAGAAGACUGCGGGUCCGAGCCCCGUACGGGACG [G9C U54C U59C A69G]: the yeast fitness is no more than 0.5. For GUUCCGUUUGCGUAAUGGUAACGCGUCUCCCUCCUAAGGAGAAGACUGCGGGUUCGAGUCCCGUACGGACCG [G9U A70C], the yeast fitness stood at 1.13. In the case of GUUCCGUUCGCGUAAUGGUAACGCGUCUCCCUCCUAAGGAGAAGACUGCGGGUUCGAGACCCGUACGGAACG [G9C U59A], the yeast fitness amounted to 0.737.

GUUCCGUUGACGUUAUGGUAACGCGUCUCCCUCCUAAGGAGAAGACUGCGGGUUCGAGUCCCGUACGGAACG [G10A A14U]: the yeast fitness is no more than 0.5.

For the variant GUUCCGUUCGCGUAAUGGUAACGCGUCUCCCUCCUAAGGAGAACACUGCGGGUUCGAGUCCCGUACGGAACG [G9C G44C], the yeast fitness came to 0.65.

Regarding GUUCCGUUCGCGUAAUGGUAACGCGUCUCCCUCCUAAGGAGAAGACUGCGGGCUCGAGUCCCGUACGGAACG [G9C U53C], the yeast fitness turned out to be 0.59. Turning to GUUCCGUUCGCGUAAUGGUAACGCGUCUCCCUCCUAAGGAGAAGACUGCGGGAUCGAGUCCCGUAUGGAACG [G9C U53A C66U], the yeast fitness was no more than 0.5. For GUUCCGUUCGCGAAAUGGUAACGCAUCUCCCUCCUAAGGCGAAGACUGCGGGUUCGCAUCACGUACAGAACG [G9C U13A G25A A40C A57C G58A C61A G67A], the yeast fitness is no more than 0.5.
